From ChEMBL document CHEMBL4190318 (Eur J Med Chem, 2017)
Active and inactive are the calls of the source. The calls are words filed in the database; no cut-off is given here.

T1: N-acylethanolamine-hydrolyzing acid amidase (Rattus norvegicus, UniProt Q5KTC7)
T1 sequence (Q5KTC7 whole entry): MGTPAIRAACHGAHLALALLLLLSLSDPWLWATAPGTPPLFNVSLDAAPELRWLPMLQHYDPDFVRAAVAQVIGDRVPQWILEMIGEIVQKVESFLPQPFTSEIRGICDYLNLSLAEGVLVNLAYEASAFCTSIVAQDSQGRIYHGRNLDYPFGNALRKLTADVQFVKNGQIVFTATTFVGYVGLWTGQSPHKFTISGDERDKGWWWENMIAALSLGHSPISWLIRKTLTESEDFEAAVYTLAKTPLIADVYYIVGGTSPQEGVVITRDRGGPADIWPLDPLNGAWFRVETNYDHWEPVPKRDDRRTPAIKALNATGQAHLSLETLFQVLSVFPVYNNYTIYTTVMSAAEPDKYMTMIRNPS

T2: Acid ceramidase (Rattus norvegicus) (UniProt Q6P7S1)
T2 sequence (whole entry): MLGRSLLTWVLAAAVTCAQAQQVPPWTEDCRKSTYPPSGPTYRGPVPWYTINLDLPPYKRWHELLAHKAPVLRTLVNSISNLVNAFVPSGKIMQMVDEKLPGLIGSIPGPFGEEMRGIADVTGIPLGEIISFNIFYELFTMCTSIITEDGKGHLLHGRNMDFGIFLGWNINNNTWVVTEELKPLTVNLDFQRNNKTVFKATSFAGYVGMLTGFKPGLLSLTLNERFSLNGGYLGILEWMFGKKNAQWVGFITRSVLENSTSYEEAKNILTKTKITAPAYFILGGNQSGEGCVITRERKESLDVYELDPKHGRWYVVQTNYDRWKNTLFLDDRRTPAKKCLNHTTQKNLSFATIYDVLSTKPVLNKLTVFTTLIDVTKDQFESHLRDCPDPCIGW

T3: N-acylethanolamine-hydrolyzing acid amidase (Rattus norvegicus) (UniProt Q5KTC7)
T3 sequence (whole entry): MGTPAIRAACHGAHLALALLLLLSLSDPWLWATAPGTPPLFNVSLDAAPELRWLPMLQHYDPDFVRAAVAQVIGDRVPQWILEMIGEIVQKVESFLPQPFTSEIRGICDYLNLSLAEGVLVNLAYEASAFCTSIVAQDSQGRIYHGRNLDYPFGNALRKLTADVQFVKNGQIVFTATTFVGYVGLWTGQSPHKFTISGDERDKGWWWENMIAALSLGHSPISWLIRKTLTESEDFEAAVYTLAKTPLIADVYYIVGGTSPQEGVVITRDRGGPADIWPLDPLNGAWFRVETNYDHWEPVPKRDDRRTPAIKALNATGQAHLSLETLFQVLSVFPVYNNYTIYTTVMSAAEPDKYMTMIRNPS


How the values were obtained:
[1] = molecular target: T1, N-acylethanolamine-hydrolyzing acid amidase; test: Inhibition of rat NAAA expressed in HEK293 cells using heptadecenoylethanolamide as substrate after 30 mins by HPLC-MS/MS analysis
How it was run: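 Rat NAAA activity measured against heptadecenoylethanolamide (C17:1 FAE) substrate, with hydrolysis products quantified by LC-MS. IC50 derived by nonlinear regression of concentration-response curves. Runs done in triplicate (n = 3); mean ± SD of three independent experiments.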

[2] = molecular target: N-acylethanolamine acid amidase (Rattus norvegicus); test: Inhibition of rat N-acylethanolamine acid amidase expressed in HEK293 cells using heptadecenoylethanolamide as substrate after 30 mins by LC-MS analysis
[3] = molecular target: T2, Acid ceramidase (Rattus norvegicus); test: Inhibition of rat acid ceramidase expressed in HEK293 cells assessed as remaining activity at 20 uM using N-lauroylceramide as substrate after 30 mins by LC-MS analysis (reference value: 100 +/- 21.4 %); assay type: cell-based
[4] = molecular target: T3, N-acylethanolamine-hydrolyzing acid amidase (Rattus norvegicus); test: Inhibition of rat NAAA expressed in HEK293 cells at 50 to 250 nM using heptadecenoylethanolamide as substrate after 30 mins in presence of covalent beta-lactone NAAA inhibitor ARN077 by Yonetani-Theorell plot analysis
[5] = molecular target: T3, N-acylethanolamine-hydrolyzing acid amidase (Rattus norvegicus); test: Reversible inhibition of rat NAAA expressed in HEK293 cells at 10 fold IC50 preincubated for 10 mins followed by 100 fold dilution using heptadecenoylethanolamide as substrate by HPLC-MS/MS analysis; assay type: cell-based
[6] = molecular target: T3, N-acylethanolamine-hydrolyzing acid amidase (Rattus norvegicus); test: Inhibition of rat NAAA expressed in HEK293 cells at 50 to 250 nM using heptadecenoylethanolamide as substrate after 30 mins in presence of non-covalent competitive NAAA inhibitor E8 by Yonetani-Theorell plot analysis; assay type: cell-based
[7] = compound: O=C(CCCCCc1ccc(Cl)cc1)N1CCOC1=O; test: (§1) Inhibition of rat NAAA expressed in HEK293 cells assessed as Km for substrate in presence of varying concentration of heptadecenoylethanolamide substrate after 30 mins by Michaelis-Menten plot analysis (reference value: 1395 +/- 260 microM); assay type: cell-based
[8] = compound: O=C(CCCCCc1cccc(Cl)c1)N1CCOC1=O; test: as §1; assay type: cell-based
[9] = compound: O=C(CCCCCc1ccc(Cl)cc1)N1CCOC1=O; test: (§2) Inhibition of rat NAAA expressed in HEK293 cells assessed as enzyme Vmax per mg protein in presence of varying concentration of heptadecenoylethanolamide substrate after 30 mins by Michaelis-Menten plot analysis (reference value: 9383 +/- 937 nmol/min); assay type: cell-based
[10] = compound: O=C(CCCCCc1cccc(Cl)c1)N1CCOC1=O; test: as §2; assay type: cell-based

| Molecule | IC50 [1] | other results |
| --- | --- | --- |
| O=C(CCCCCc1cccc(O)c1)N1CCOC1=O | 8.64 µM |  |
| O=C(CCCCCc1ccc(O)c(Cl)c1)N1CCOC1=O | > 20 µM |  |
| O=C(CCCCCc1cccc(CO)c1)N1CCOC1=O | > 20 µM |  |
| O=C(O)c1cccc(CCCCCC(=O)N2CCOC2=O)c1 | > 20 µM |  |
| O=C1OCCN1C(=O)c1ccc(OC2CCC(O)CC2)cc1 (stereo unspecified) | 0.21 µM |  |
| O=C(CCCCCc1ccccc1)N1CCOC1=O |  | IC50 [2]: 0.27 µM; Activity [3]: 90.6% |
| O=C(CCCCCc1ccccc1O)N1CCOC1=O | > 20 µM |  |
| O=C1OCCN1C(=O)c1ccc(OC2CCOCC2)cc1 | 0.33 µM |  |
| O=C(CCCCCc1ccc(I)cc1)N1CCOC1=O | > 20 µM |  |
| CCCCCCOc1ccc(C(=O)N2CCOC2=O)cc1 | 0.64 µM |  |
| O=C(CCCCCc1ccc(O)cc1)N1CCOC1=O |  | Activity [3]: 95.1% |
| O=C1OCCN1C(=O)c1ccc(Oc2ccc(O)cc2)cc1 | > 20 µM |  |
| O=C(CCCCCc1cccc(Br)c1)N1CCOC1=O | 0.43 µM |  |
| O=C(CCCCCc1ccc(CO)cc1)N1CCOC1=O | 0.19 µM |  |
| O=C1OCCN1C(=O)c1ccc(OC2CCCCC2)cc1 | 0.092 µM | IC50 [2]: 0.092 µM; Activity [3]: 81.7% |
| CSc1cccc(CCCCCC(=O)N2CCOC2=O)c1 | 12.8 µM |  |
| O=C(CCCCCc1ccc(Cl)cc1)N1CCOC1=O | 4.6 µM |  |
| COc1ccc(CCCCCC(=O)N2CCOC2=O)cc1 | > 20 µM |  |
| O=C(CCCCCc1ccccc1Cl)N1CCOC1=O | > 20 µM |  |
| COc1cccc(CCCCCC(=O)N2CCOC2=O)c1 | 16.3 µM |  |
| Nc1cccc(CCCCCC(=O)N2CCOC2=O)c1 | > 20 µM |  |

| Molecule | IC50 [1] | other results |
| --- | --- | --- |
| O=C(CCCCCc1cccc(C(F)(F)F)c1)N1CCOC1=O | 0.058 µM |  |
| CCC(CC)Oc1ccc(C(=O)N2CCOC2=O)cc1 | 0.48 µM |  |
| Cc1ccccc1CCCCCC(=O)N1CCOC1=O | > 20 µM |  |
| O=C(CCCCCc1cccc(Cl)c1)N1CCOC1=O |  | Activity [3]: 85.3%; inhibition [4]: Active; inhibition [5]: Active; inhibition [6]: Active |
| NC(=O)c1cccc(CCCCCC(=O)N2CCOC2=O)c1 | > 20 µM |  |
| O=C(CCCCCc1ccc(O)c(F)c1)N1CCOC1=O | 0.16 µM |  |
| O=C(CCCCCc1cccc(I)c1)N1CCOC1=O | 3.12 µM |  |
| O=C(CCCCCc1ccc(C(F)(F)F)cc1)N1CCOC1=O | 1.04 µM |  |
| O=C1OCCN1C(=O)c1ccc(Oc2cccc(Cl)c2)cc1 | 7.74 µM |  |
| O=C1OCCN1C(=O)c1ccc(OC2CCCC2)cc1 | 0.12 µM |  |
| CCCCOc1ccc(C(=O)N2CCOC2=O)cc1 | 1.34 µM |  |
| Nc1ccc(CCCCCC(=O)N2CCOC2=O)cc1 | 15.7 µM |  |
| Cc1ccc(CCCCCC(=O)N2CCOC2=O)cc1C | > 20 µM |  |
| O=C(CCCCCc1ccc(Br)cc1)N1CCOC1=O | 8.51 µM |  |
| Cc1ccc(Oc2ccc(C(=O)N3CCOC3=O)cc2)cc1 | 6.4 µM |  |
| NC(=O)c1ccc(CCCCCC(=O)N2CCOC2=O)cc1 | > 20 µM |  |
| Cc1cccc(Oc2ccc(C(=O)N3CCOC3=O)cc2)c1 | 5.21 µM |  |
| O=C(O)c1ccc(CCCCCC(=O)N2CCOC2=O)cc1 | > 20 µM |  |
| CSc1ccc(CCCCCC(=O)N2CCOC2=O)cc1 | > 20 µM |  |
| O=C(CCCCCc1ccc(F)c(Cl)c1)N1CCOC1=O | 0.026 µM |  |
| N-acylethanolamine-hydrolyzing acid amidase (Rattus norvegicus), Q5KTC7 (protein) MGTPAIRAACHGAHLALALLLLLSLSDPWLWATAPGTPPLFNVSLDAAPELRWLPMLQHYDPDFVRAAVAQVIGDRVPQWILEMIGEIVQKVESFLPQPFTSEIRGICDYLNLSLAEGVLVNLAYEASAFCTSIVAQDSQGRIYHGRNLDYPFGNALRKLTADVQFVKNGQIVFTATTFVGYVGLWTGQSPHKFTISGDERDKGWWWENMIAALSLGHSPISWLIRKTLTESEDFEAAVYTLAKTPLIADVYYIVGGTSPQEGVVITRDRGGPADIWPLDPLNGAWFRVETNYDHWEPVPKRDDRRTPAIKALNATGQAHLSLETLFQVLSVFPVYNNYTIYTTVMSAAEPDKYMTMIRNPS |  | Km [7]: 1670 µM; Km [8]: 1280 µM; Vmax [9]: 9900 nmol/min/mg; Vmax [10]: 2790 nmol/min/mg |
